Laboratory results: ChEMBL document CHEMBL1135733, “6-Sulfonylchromenes as highly potent K(ATP)-channel openers” (J Med Chem, 2002)

What was measured:
[1] = organism: Rattus norvegicus; assay: Difference between the pEC50 values in rat aorta and trachea as an indicator of selectivity; format: functional
[2] = organism: Rattus norvegicus; assay: Dilator activity expressed as potency for relaxation of Aortic rings precontracted with 25 mM K; format: functional
Summary of the method: (§1)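 Isolated rat aortic rings at 5 mN resting force in supplemented Krebs solution, 32.5 °C, equilibrated 2 h with two test contractures; cumulative concentration-effect curves, effects as % of basal force (100% relaxation) vs maximum force (0%). pEC50 by linear extrapolation at half-maximal effect; Emax as % of basal tension; mean ± SEM, n = 4–6; paired time controls.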

[3] = molecular target: ATP-binding cassette sub-family C member 9 (Rattus norvegicus) (UniProt Q63563); assay: Binding affinity to the sulfonylurea receptor 2A (SUR2A) in purified membranes of rat-heart myocytes; format: cell membranes
[4] = organism: Rattus norvegicus; assay: Dilator activity expressed as potency for relaxation of Tracheal strips percontracted with 0.6 uM carbachol; format: functional
Summary of the method: (§2)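 Rat tracheal strips at 10 mN resting force in supplemented Krebs solution, 32.5 °C, equilibrated 2 h with two test contractures; concentration-effect curves, effects as % of basal force (100% relaxation) vs maximum force (0%). pEC50 by linear extrapolation at half-maximal effect; Emax as % of basal tension; mean ± SEM, n = 4–6; paired time controls.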

[5] = organism: Rattus norvegicus; assay: Maximum level of relaxation of aortic rings measured as percentage of basal tension.; format: functional; conditions: Aorta; summary of the method: as §1
[6] = organism: Rattus norvegicus; assay: Maximum level of relaxation of tracheal strips measured as percentage of basal tension; format: functional; conditions: Trachea; summary of the method: as §2
[7] = molecular target: ATP-binding cassette sub-family C member 9 (Rattus norvegicus) (UniProt Q63563); assay: Binding affinity towards Sulfonylurea receptor 2B (SUR2B) in cultured rat aortic smooth muscle cells (SMC)

ATP-binding cassette sub-family C member 9 (Rattus norvegicus), sequence (Q63563 whole entry): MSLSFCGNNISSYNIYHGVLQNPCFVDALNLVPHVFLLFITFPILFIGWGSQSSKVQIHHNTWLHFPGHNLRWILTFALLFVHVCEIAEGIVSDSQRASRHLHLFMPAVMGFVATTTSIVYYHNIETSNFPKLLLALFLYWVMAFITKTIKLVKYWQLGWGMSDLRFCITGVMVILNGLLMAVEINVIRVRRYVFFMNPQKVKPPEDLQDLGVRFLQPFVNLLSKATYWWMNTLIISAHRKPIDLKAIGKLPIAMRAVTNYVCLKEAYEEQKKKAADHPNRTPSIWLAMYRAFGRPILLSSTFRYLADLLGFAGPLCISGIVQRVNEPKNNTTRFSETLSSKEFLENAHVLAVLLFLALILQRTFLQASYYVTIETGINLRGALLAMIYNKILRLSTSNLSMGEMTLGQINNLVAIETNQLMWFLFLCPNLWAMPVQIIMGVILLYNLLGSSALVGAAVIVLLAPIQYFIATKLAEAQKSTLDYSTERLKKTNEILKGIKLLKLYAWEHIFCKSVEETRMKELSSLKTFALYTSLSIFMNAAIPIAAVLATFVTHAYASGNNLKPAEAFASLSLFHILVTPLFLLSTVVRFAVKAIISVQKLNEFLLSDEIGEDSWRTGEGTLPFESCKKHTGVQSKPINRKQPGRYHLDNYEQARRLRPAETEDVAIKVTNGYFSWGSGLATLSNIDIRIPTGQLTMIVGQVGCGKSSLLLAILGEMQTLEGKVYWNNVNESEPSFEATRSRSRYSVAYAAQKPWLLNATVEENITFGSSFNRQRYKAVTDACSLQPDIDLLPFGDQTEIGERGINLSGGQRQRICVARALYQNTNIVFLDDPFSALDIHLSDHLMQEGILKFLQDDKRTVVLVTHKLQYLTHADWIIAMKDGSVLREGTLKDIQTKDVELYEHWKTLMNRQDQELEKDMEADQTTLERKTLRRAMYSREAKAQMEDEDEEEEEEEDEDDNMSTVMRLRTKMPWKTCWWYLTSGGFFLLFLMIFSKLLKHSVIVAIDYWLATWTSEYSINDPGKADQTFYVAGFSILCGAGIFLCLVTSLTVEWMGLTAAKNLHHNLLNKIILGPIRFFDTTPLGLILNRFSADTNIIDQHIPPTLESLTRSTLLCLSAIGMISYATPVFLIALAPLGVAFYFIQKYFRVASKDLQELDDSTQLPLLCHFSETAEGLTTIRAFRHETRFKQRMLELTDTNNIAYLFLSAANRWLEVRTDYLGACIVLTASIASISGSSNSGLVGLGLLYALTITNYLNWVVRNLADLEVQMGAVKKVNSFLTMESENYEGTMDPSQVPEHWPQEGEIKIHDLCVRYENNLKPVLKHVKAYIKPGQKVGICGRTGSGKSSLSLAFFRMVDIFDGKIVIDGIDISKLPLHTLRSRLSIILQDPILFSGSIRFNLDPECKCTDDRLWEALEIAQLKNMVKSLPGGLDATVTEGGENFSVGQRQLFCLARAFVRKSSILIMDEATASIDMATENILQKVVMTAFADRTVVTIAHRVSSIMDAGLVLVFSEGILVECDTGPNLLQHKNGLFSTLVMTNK

Compound | Delta pEC50 [1] | EC50 [2] | pKD [3] | EC50 [4] | Emax [5] | Emax [6] | pKD [7] | pKD ([3]; tested as the 2H-labelled form) | pKD ([7]; tested as the 2H-labelled form)
CC1(C)C=C(n2ccccc2=O)c2cc(S(=O)(=O)NCc3ccccc3)ccc2O1 | 0.4 | 525 nM | 5.28 | 1320 nM | 71.1% | 77.5% | 6 | – | –
CC1(C)C=C(n2ccccc2=O)c2cc(S(=O)(=O)N3CCOCC3)ccc2O1 | 0.85 | 85.1 nM | 6.44 | 603 nM | 75.5% | 85.1% | 6.73 | – | –
CC1(C)C=C(n2ccccc2=O)c2cc(S(=O)(=O)Nc3ccc([N+](=O)[O-])cc3)ccc2O1 | 0.69 | 2090 nM | 5.35 | 10200 nM | 82.2% | 75.6% | 5.8 | – | –
CC1(C)C=C(n2ccccc2=O)c2cc(C#N)ccc2O1 [BIMAKALIM] | 0.99 | 16.2 nM | 7.25 | 158 nM | 92.3% | 84.2% | 7.98 | – | –
CC1(C)C=C(n2ccccc2=O)c2cc(S(=O)(=O)Nc3ccc(Br)cc3)ccc2O1 | – | – | 5.77 | – | – | – | 6.65 | – | –
CC1(C)C=C(n2ccccc2=O)c2cc(S(=O)(=O)Nc3ccccc3F)ccc2O1 | – | – | 7.63 | – | – | – | 7.96 | – | –
CC1(C)C=C(n2ccccc2=O)c2cc(S(=O)(=O)c3ccccc3)ccc2O1 | 1.02 | 17.4 nM | 6.86 | 182 nM | 79.3% | 88.1% | 7.19 | – | –
CC1(C)C=C(n2ccccc2=O)c2cc(S(=O)(=O)Nc3ccccc3)ccc2O1 | 0.66 | 3.09 nM | 7.83 | – | 63.6% | 84.5% | 8.05 | 7.73 | 8.13
CC1(C)C=C(n2ccccc2=O)c2cc(S(=O)(=O)N=[N+]=[N-])ccc2O1 | 1.1 | 16.2 nM | 7.83 | 204 nM | 88.3% | 77.2% | – | – | –
CNS(=O)(=O)c1ccc2c(c1)C(n1ccccc1=O)=CC(C)(C)O2 | 0.89 | 17.8 nM | 7.18 | 138 nM | 85.8% | 83% | 7.26 | – | –
CC1(C)C=C(n2ccccc2=O)c2cc(S(=O)(=O)NC3CCCC3)ccc2O1 | – | – | 5.85 | – | – | – | 6.27 | – | –
CC1(C)C=C(n2ccccc2=O)c2cc(S(=O)(=O)F)ccc2O1 | 1.3 | 4.79 nM | 7.83 | 93.3 nM | 84.4% | 90.5% | 8.01 | – | –
CC1(C)C=C(n2ccccc2=O)c2cc(S(=O)(=O)Nc3ccc(C#N)cc3)ccc2O1 | 0.72 | 263 nM | 5.5 | 1380 nM | 84% | 90.8% | 6.12 | – | –
COc1ccc(NS(=O)(=O)c2ccc3c(c2)C(n2ccccc2=O)=CC(C)(C)O3)cc1 | 0.62 | 117 nM | 6.27 | 490 nM | 77.9% | 84.2% | 6.61 | – | –
CC1(C)C=C(n2ccccc2=O)c2cc(S(=O)(=O)Nc3ccccc3Br)ccc2O1 | – | – | 6.86 | – | – | – | 7.64 | – | –
CC1(C)C=C(n2ccccc2=O)c2cc(S(=O)(=O)NC(=O)Nc3ccccc3)ccc2O1 | 0.85 | 1410 nM | 5.5 | 10000 nM | 90.8% | 99.5% | – | – | –
CC1(C)C=C(n2ccccc2=O)c2cc(S(=O)(=O)Oc3ccccc3)ccc2O1 | 0.72 | 2.51 nM | 7.78 | 13.2 nM | 67.9% | 86.7% | 8.55 | – | –
CC(C)NS(=O)(=O)c1ccc2c(c1)C(n1ccccc1=O)=CC(C)(C)O2 | 0.46 | 676 nM | 5.18 | 1950 nM | 76.9% | 94.8% | 5.08 | – | –
[2H]c1c([2H])c([2H])c(NS(=O)(=O)c2ccc3c(c2)C(n2ccccc2=O)=CC(C)(C)O3)c([2H])c1[2H] | 0.82 | 2 nM | – | 13.2 nM | 82.5% | 88% | – | – | –
CN(c1ccccc1)S(=O)(=O)c1ccc2c(c1)C(n1ccccc1=O)=CC(C)(C)O2 | 0.75 | 1.74 nM | 7.69 | 9.77 nM | 64.2% | 86.5% | 7.87 | – | –
CC1(C)C=C(n2ccccc2=O)c2cc(S(N)(=O)=O)ccc2O1 | 0.51 | 69.2 nM | 6.5 | 224 nM | 77.5% | 92.1% | 6.94 | – | –
CCN(CC)S(=O)(=O)c1ccc2c(c1)C(n1ccccc1=O)=CC(C)(C)O2 | – | – | 6.45 | – | – | – | 6.94 | – | –
CC1(C)C=C(n2ccccc2=O)c2cc(S(=O)(=O)NCCO)ccc2O1 | 0.96 | 110 nM | 6.16 | 1000 nM | 95.5% | 87.9% | 6.34 | – | –
CN(C)S(=O)(=O)c1ccc2c(c1)C(n1ccccc1=O)=CC(C)(C)O2 | 0.77 | 16.2 nM | 6.91 | 95.5 nM | 78.3% | 74.1% | 7.2 | – | –
CC1(C)C=C(n2ccccc2=O)c2cc(S(=O)(=O)NC(=O)NC3CCCCC3)ccc2O1 | – | – | 5.25 | – | – | – | – | – | –
CCNS(=O)(=O)c1ccc2c(c1)C(n1ccccc1=O)=CC(C)(C)O2 | 0.88 | 56.2 nM | 6.7 | – | 72.4% | 87% | 7 | – | –
CC1(C)Oc2ccc(S(=O)(=O)c3ccccc3)cc2[C@@H](N2CCCC2=O)[C@@H]1O [RILMAKALIM] | 1.05 | 2.4 nM | 7.57 | 26.9 nM | 81.2% | 78.5% | 8.15 | – | –
